Assay results: ChEMBL document CHEMBL4765328 (Eur J Med Chem, 2020)
Active and inactive are the calls of the source. The rule behind the calls is not given here.

Legend:
HeLa [1] = test: Induction of apoptosis in human HeLa cells assessed as viable cells at 10 nM measured after 48 hrs by Annexin V-FITC/propidium iodide staining based flow cytometry (reference value: 89.57 %); format: functional; details: read-out: Activity
HeLa [2] = test: Induction of apoptosis in human HeLa cells assessed as viable cells at 10 nM measured after 24 hrs by Annexin V-FITC/propidium iodide staining based flow cytometry (reference value: 89.57 %); format: functional; details: read-out: Activity
HeLa [3] = test: Induction of apoptosis in human HeLa cells assessed as reduction in mcl-1 protein expression at 10 nM after 24 hrs by Western blot analysis; format: functional, cell-based
HeLa [4] = test: Induction of microtubule network depolymerization in human HeLa cells assessed as appearance of disorganised microtubules at 100 nM after 24 hrs by immunofluorescence staining based confocal microscopic analysis; format: cell-based
Procedure, shortened: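 HeLa cells treated 24 h at 10, 50 or 100 nM. They were then fixed in cold 4% formaldehyde for 15 min and stained with anti-β-tubulin for 2 h at room temperature. Alexa 488 secondary and DAPI counterstain followed; imaged by confocal microscopy at 20X.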

Bos taurus [5] = species: Bos taurus; test: Inhibition of [3H]colchicine binding to bovine brain tubulin at 0.5 uM relative to control; format: tissue-based
Procedure, shortened: (§1)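 [3H]colchicine binding to purified tubulin, with tubulin at 0.5 µM and colchicine at 5 µM. Compounds tested at 5 and 0.5 µM. CA-4 was run in contemporaneous experiments for comparison.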

HeLa [6] = test: Downregulation of BubR1 expression in human HeLa cells at 10 nM after 48 hrs by Western blot analysis; format: functional, cell-based
Procedure, shortened: (§2)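 HeLa cells treated 24 or 48 h, then washed in cold PBS and lysed in 0.1% Triton X-100/RNase A at 0 °C. Lysates were cleared at 15,000 x g. 10 µg protein was run on SDS-PAGE and blotted to PVDF, blocked in 5% BSA, and probed 2 h at room temperature with primary antibodies. HRP secondary and ECL detection followed; β-actin reprobe served as loading control.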

SEM cells [7] = test: Antiproliferative activity against human SEM cells assessed as inhibition of cell growth; format: functional, cell-based
Procedure, shortened: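 Compounds from 10 mM DMSO stocks; final DMSO ≤0.25%. Growth inhibition of cancer cell lines read from dose-response curves; IC50 as mean ± SEM of at least three independent experiments.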

[8] = Cytotoxicity against normal human astrocytes assessed as inhibition of cell growth; format: cell-based, Astrocyte
HeLa [9] = test: Induction of cell cycle arrest at G2/M phase in human HeLa cells assessed as increase in cyclin B1 expression after 24 to 48 hrs by Western blot analysis; format: functional, cell-based; details: dose 10-50 nM, time 24-48 hrs; procedure, shortened: as §2
HeLa [10] = test: Induction of apoptosis in human HeLa cells assessed as early apoptotic cells at 10 nM measured after 24 hrs by Annexin V-FITC/propidium iodide staining based flow cytometry (reference value: 2.1 %); format: functional
HeLa [11] = test: Induction of apoptosis in human HeLa cells assessed as necrotic cells at 10 nM measured after 48 hrs by Annexin V-FITC/propidium iodide staining based flow cytometry (reference value: 2.26 %); format: functional
HeLa [12] = test: Induction of apoptosis in human HeLa cells assessed as increase in bcl-2 phosphorylation at 10 nM after 24 hrs by Western blot analysis; format: functional, cell-based; procedure, shortened: as §2
HeLa [13] = test: Induction of mitochondrial membrane potential loss in human HeLa cells assessed as cells with polarized mitochondrial membrane at 10 nM after 24 hrs by JC-1 dye-based flow cytometric analysis (reference value: 94.3 %); format: functional
[14] = Antitumor activity mouse E0771 cells implanted in C57BL/6 mouse assessed as reduction tumor mass at 15 mg/kg, ip administered every other day relative to control; format: functional, EO771; parameters: scale not given: the % may be the effect or the level left
Procedure, shortened: (§3)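 Seven-week-old female C57BL/6 mice received 4 x 10^5 E0771 cells orthotopically in the mammary fat pad and were randomized once tumors were palpable. Dosing was ip every other day at 5 or 15 mg/kg, with DMSO vehicle in 100 µL. Caliper volume was V=(D×d²)/2, and tumor weight was taken at endpoint; n=5/group. Analysis used two-way ANOVA with Bonferroni.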

HeLa [15] = test: Induction of mitochondrial membrane potential loss in human HeLa cells assessed as cells with depolarized mitochondrial membrane at 10 nM after 48 hrs by JC-1 dye-based flow cytometric analysis (reference value: 5.7 %); format: functional
HL-60 = test: Potency index, ratio […] for human HL-60 cells assessed as inhibition of cell growth; format: functional
HeLa [16] = test: Downregulation of MAD-2 expression in human HeLa cells at 10 nM after 24 hrs by Western blot analysis; format: functional, cell-based; procedure, shortened: as §2
HeLa [17] = test: Induction of apoptosis in human HeLa cells assessed as increase in PARP cleavage at 10 nM after 24 hrs by Western blot analysis; format: functional, cell-based; procedure, shortened: as §2
Bos taurus [18] = species: Bos taurus; test: Inhibition of [3H]colchicine binding to bovine brain tubulin at 5 uM relative to control; procedure, shortened: as §1
SEM cells [19] = test: Potency index, ratio of CA-4 IC50 to compound IC50 for human SEM cells assessed as inhibition of cell growth; format: functional
HeLa [20] = test: Induction of apoptosis in human HeLa cells assessed as early apoptotic cells at 10 nM measured after 48 hrs by Annexin V-FITC/propidium iodide staining based flow cytometry (reference value: 2.1 %); format: functional
HeLa [21] = test: Induction of apoptosis in human HeLa cells assessed as increase in PARP cleavage at 10 nM after 48 hrs by Western blot analysis; format: functional, cell-based; procedure, shortened: as §2
[22] = Inhibition of bovine brain tubulin polymerisation preincubated with compound followed by GTP addition and measured after 20 mins by turbidimetry based spectrophotometric method; format: tissue-based, Bos taurus
Procedure, shortened: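 Bovine brain tubulin (10 µM) in glutamate buffer, preincubated with varying compound concentrations at 30 °C, then cooled to 0 °C. GTP added to 0.4 mM final, then warmed to 30 °C in a recording spectrophotometer. Assembly followed by turbidity at 350 nm.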

[23] = Antitumor activity mouse E0771 cells implanted in C57BL/6 mouse assessed as reduction tumor mass at 5 mg/kg, ip administered every other day relative to control; format: functional, EO771; parameters: scale not given: the % may be the effect or the level left; procedure, shortened: as §3
HeLa [24] = test: Induction of mitochondrial membrane potential loss in human HeLa cells assessed as cells with polarized mitochondrial membrane at 10 nM after 48 hrs by JC-1 dye-based flow cytometric analysis (reference value: 94.3 %); format: functional
HeLa [25] = test: Induction of apoptosis in human HeLa cells assessed as increase in bcl-2 phosphorylation at 10 nM after 48 hrs by Western blot analysis; format: functional, cell-based; procedure, shortened: as §2
HeLa [26] = test: Antiproliferative activity against human HeLa cells assessed as inhibition of cell growth; format: functional, cell-based
Procedure, shortened: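 Growth inhibition of cancer cell lines read from dose-response curves; IC50 as mean ± SEM of at least three independent experiments.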

[27] = Cytotoxicity against mouse E0771 cells assessed as cell growth inhibition after 72 hrs by MTT assay; format: functional; details: EO771
EO771 = test: Antitumor activity against mouse E0771 cells implanted in ip dosed C57BL/6 mouse assessed as reduction tumor growth administered every other day; format: functional, organism-based; details: dose 5-15 mg/kg; procedure, shortened: as §3
Jurkat = test: Potency index, ratio of CA-4 IC50 to compound IC50 for human Jurkat cells assessed as inhibition of cell growth; format: functional

CCOc1ccc2c(C(=O)c3cc(OC)c(OC)c(OC)c3)c(N)oc2c1
viability at 0.01 µM (HeLa [1]): 31.3%
viability at 0.01 µM (HeLa [2]): 64.5%
Activity (HeLa [3]): Active
Activity (HeLa [4]): Active
inhibition (Bos taurus [5]): 86%
Activity (HeLa [6]): Active
IC50 (SEM cells [7]): 0.00031 µM
GI50 [8]: > 10 µM
Activity (HeLa [9]): Dose-dependent effect
Activity (HeLa [10]): 6.72%
Activity (HeLa [11]): 21.63%
Activity (HeLa [12]): Active
Activity (HeLa [13]): 75.7%
Activity [14]: 45.7%
Activity (HeLa [15]): 54.7%
Ratio IC50 (HL-60): 3
Activity (HeLa [16]): Active
Activity (HeLa [17]): Active
inhibition (Bos taurus [18]): 99%
Ratio IC50 (SEM cells [19]): 16
Activity (HeLa [20]): 23.53%
Activity (HeLa [21]): Active
IC50 [22]: 0.37 µM
Activity [23]: 16.9%
Activity (HeLa [24]): 45.3%
Activity (HeLa [25]): Active
IC50 (HeLa [26]): 0.0028 µM
GI50 [27]: 0.0156 µM
Activity (EO771): Dose-dependent effect
Ratio IC50 (Jurkat): 3
